VIM-2 inhibitor – inhibitors of Pseudomonas aeruginosa VIM-2 metallo-beta-lactamase | purified VIM-2, nitrocefin hydrolysis, epi-absorbance fluorescence | inhibition, % at 5.6 µM | actives 0.89% (n = 290,000) | AID 1527;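 active means inhibition above the mean of all tested compounds plus 3 SD, cutoff set per screening run, cut at about 7.5% in these data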;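 further: red hydrolysis product quenches plate fluorescence so inhibitors raise well fluorescence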
TRPML3 agonist – agonists of human TRPML3 channel; actives 0.29% (n = 220,000); HEK293 TRPML3-YFP, Fluo-8 calcium fluorescence; 100% = the carbachol control signal; AID 1448; activation, % at 3 µM; Q8TDD5;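 active means activation above its plate's cutoff, the mean activation of the plate's test wells plus 3 SD, cut at about 12% in these data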
Target sequence (Q8TDD5 whole entry, looked up): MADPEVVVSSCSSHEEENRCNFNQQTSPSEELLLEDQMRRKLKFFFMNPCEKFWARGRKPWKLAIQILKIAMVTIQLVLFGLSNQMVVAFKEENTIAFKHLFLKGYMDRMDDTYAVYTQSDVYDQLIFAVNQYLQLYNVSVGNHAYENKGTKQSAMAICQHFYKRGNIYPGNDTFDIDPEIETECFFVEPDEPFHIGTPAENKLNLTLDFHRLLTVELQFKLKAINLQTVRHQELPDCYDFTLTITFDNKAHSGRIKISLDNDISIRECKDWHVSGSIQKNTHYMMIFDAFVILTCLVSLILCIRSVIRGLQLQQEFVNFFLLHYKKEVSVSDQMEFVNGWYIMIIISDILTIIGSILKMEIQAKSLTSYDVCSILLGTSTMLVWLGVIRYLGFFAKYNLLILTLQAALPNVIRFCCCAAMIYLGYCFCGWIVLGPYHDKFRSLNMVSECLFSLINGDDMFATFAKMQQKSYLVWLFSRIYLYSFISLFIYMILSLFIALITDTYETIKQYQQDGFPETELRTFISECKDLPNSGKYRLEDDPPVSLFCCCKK
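Test system: HEK293 cells stably carrying human TRPML3-YFP; Doses: single dose, 3 µM final nominal compound, 0.3% DMSO final; Schedule: dye loading 1 h 37 °C then 30 min ambient, 125 s read; Technique: Fluo-8 calcium fluorescence; Benchmarks: high control carbachol 87 µM, low control DMSO.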
CRFR2-BP antag – antagonists of CRF-binding protein/CRF-R2 receptor complex. inhibition, % at 11.8 µM. actives 0.59% (n = 350,000). HEK293 CRF-R2/CRF-BP, CRF-induced calcium fluorescence;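 active means inhibition of the ligand-induced calcium signal above about 50% at the single tested concentration, limit read from the data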
zfTRPN1 agonist – zebrafish TRPN1 (NompC) channel agonism | HEK293 zebrafish TRPN1-YFP, Fluo-8 calcium fluorescence; 100% = response to 87 µM carbachol | activation, % at 3 µM | actives 0.18% (n = 220,000);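 active means activation above its plate's cutoff, the mean activation of test wells on that plate plus 3 SD, cut at about 19% in these data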
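Material: zebrafish TRPN1-YFP in HEK293 cells; Doses: single test compound dose, 3 µM nominal, 0.3% DMSO; Timing: dye loading 1 h at 37 °C, then 30 min room temperature; Technique: intracellular calcium fluorescence with Fluo-8; Benchmarks: high carbachol 87 µM, low DMSO alone.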
CRFBP-R2 agonist – CRF-BP/CRF-R2 complex agonism. activation, % at 13.2 µM. HEK293 CRF-R2/CRF-BP, calcium dye fluorescence (FLIPR); percent of saturating CRF peptide response. actives 0.46% (n = 350,000);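 active means activation of at least 50%, plus an integration ratio under a set limit after plate pattern correction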
IMP-1 inhibitor – blocks Pseudomonas aeruginosa IMP-1 metallo-beta-lactamase. purified IMP-1, nitrocefin hydrolysis, epi-absorbance fluorescence. inhibition, % at 5.6 µM. actives 0.45% (n = 290,000);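 active means inhibition above the mean plus 3 SD of all compounds in the same screening run, cut at about 4.5% in these data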
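System: Purified IMP-1 | Read-out basis: Percent enzyme inhibition | Controls: IMP-1 with DMSO as 0%, enzyme-free DMSO as 100% | Replicates: One well per compound | Doses: 5.6 µM nominal single concentration | Detection: Epi-absorbance fluorescence, 480 nm excitation, 530 nm emission | Incubation: 25 °C, 15 min preincubation, 25 min reaction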
VIM-2 confirm – VIM-2 inhibition, confirmation assay; shares compounds with IMP-1 inhibitor; inhibition, % at 5.6 µM; actives 73% (n = 200); purified VIM-2 enzyme, nitrocefin absorbance; in the data active means inhibition above about 8%
TEM-1 inh 2 – blocks E. coli TEM-1 beta-lactamase, VIM-2 IMP-1 counter-screen | shares compounds with IMP-1 inhibitor | nitrocefin absorbance inhibition | inhibition, % at 5.6 µM | actives 50% (n = 200); in the data active means inhibition above about 0.66%
IMP-1 confirm – confirmation of P. aeruginosa IMP-1 metallo-beta-lactamase inhibitors; shares compounds with IMP-1 inhibitor; inhibition, % at 5.6 µM; purified IMP-1 enzyme, absorbance substrate hydrolysis; actives 60% (n = 200); in the data active means inhibition above about 4.9%
Of the large screens only hits and unclear results are named; the others gave an inactive call (follow-up assays come after a bar, where shown). Only some compounds are listed: those with a hit (about 2.1% of all), similar ones and a draw of the others.

COc1ccc(Cc2nc3ccc(C(=O)NCc4cc(C)no4)cc3o2)cc1OC	none (no result: TRPML3 agonist, zfTRPN1 agonist)
c1nc(NCCN2CCOCC2)c2sc3nc(N4CCOCC4)c4c(c3c2n1)CCC4	VIM-2 inhibitor 9.5, IMP-1 inhibitor 7.6 | VIM-2 confirm 16 | TEM-1 inh 2 inactive | IMP-1 confirm inactive
CCOc1ccc(-c2cc(C(=O)NCCCn3ccnc3)c3ccccc3n2)cc1	none
CN(/N=C/c1ccc(N(C)C)cc1)C1=NS(=O)(=O)c2ccccc21	VIM-2 inhibitor 52, IMP-1 inhibitor 24 (no result: TRPML3 agonist, zfTRPN1 agonist) | VIM-2 confirm 29 | TEM-1 inh 2 14 | IMP-1 confirm 24
N#Cc1cccc2c1-c1ccccc1/C2=N/NC(N)=S	none (no result: TRPML3 agonist, zfTRPN1 agonist)
COc1ccc(S(=O)(=O)N(CC(=O)NCC2CCCO2)C2CCCCC2)cc1OC (stereo not drawn)	none (no result: TRPML3 agonist, zfTRPN1 agonist)
O=C(CSc1nnc(-c2ccc(O)cc2)n1Cc1ccco1)c1cccs1	none
O=C(O)C(Cc1ccccc1)N1C(=O)/C(=C/c2cccc3ccccc23)SC1=S (stereo not drawn)	none (no result: CRFR2-BP antag, CRFBP-R2 agonist)
Cc1nn(-c2ccccc2)c(Cl)c1/C=C(\CC(=O)O)c1nc2ccccc2s1	VIM-2 inhibitor 24, IMP-1 inhibitor 8.4 | VIM-2 confirm 37 | TEM-1 inh 2 inactive | IMP-1 confirm 5.5
CN(CCOc1ccccc1)C(=O)c1ccc(F)c(S(=O)(=O)N2CCOCC2)c1	none (no result: VIM-2 inhibitor, TRPML3 agonist, zfTRPN1 agonist, IMP-1 inhibitor)
CCn1c(/C=C/c2c[nH]c3ccccc23)nc2ccccc2c1=O	none
O=C(O)C1Sc2[nH]c(=O)sc2C2c3ccc(O)cc3OC(=O)C12 (stereo not drawn)	VIM-2 inhibitor 7.9, IMP-1 inhibitor 8.6 | VIM-2 confirm inactive | TEM-1 inh 2 inactive | IMP-1 confirm inactive
CN(C)c1ccc(/C=C/C(=O)c2cc(Cl)ccc2O)cc1	VIM-2 inhibitor 15, IMP-1 inhibitor 20 | VIM-2 confirm 24 | TEM-1 inh 2 35 | IMP-1 confirm 22
CCOc1ccc(-c2cc(C(=O)NCCCn3ccnc3)c3cc(Br)ccc3n2)cc1	VIM-2 inhibitor 17, IMP-1 inhibitor 33 (no result: TRPML3 agonist, zfTRPN1 agonist) | VIM-2 confirm 21 | TEM-1 inh 2 inactive | IMP-1 confirm 41
CSc1nc2nc(-c3cccs3)cc(C(F)(F)F)c2c(=O)[nH]1	none (no result: TRPML3 agonist, zfTRPN1 agonist)
CC(OC(=O)c1c2c(nc3ccccc13)/C(=C\c1ccc3c(c1)OCO3)CCC2)C(=O)Nc1ccc(S(N)(=O)=O)cc1 (stereo not drawn)	VIM-2 inhibitor 18, TRPML3 agonist 22, zfTRPN1 agonist 28, CRFBP-R2 agonist 314, IMP-1 inhibitor 13 | VIM-2 confirm 15 | TEM-1 inh 2 29 | IMP-1 confirm 10
CCN1C(=O)c2cccc3c(N)ccc(c23)C1=O	VIM-2 inhibitor 48, IMP-1 inhibitor 43 (no result: TRPML3 agonist, zfTRPN1 agonist) | VIM-2 confirm 45 | TEM-1 inh 2 51 | IMP-1 confirm 35
Cc1ccc(NC(=O)C2C(c3ccccc3)C=CC(c3ccccc3)C2C(=O)O)cc1 (stereo not drawn)	VIM-2 inhibitor 46, IMP-1 inhibitor 85 | VIM-2 confirm inactive | TEM-1 inh 2 inactive | IMP-1 confirm 61
COc1ccc(OC)c(Cc2nnc(CCC(=O)N3CCN(C4CCCC4)CC3)o2)c1	none (no result: TRPML3 agonist, zfTRPN1 agonist)
CCN(CC)c1ccc(/C=C(\C#N)C(=O)NCc2ccco2)cc1	VIM-2 inhibitor 18, IMP-1 inhibitor 5.3 (no result: CRFR2-BP antag, CRFBP-R2 agonist) | VIM-2 confirm inactive | TEM-1 inh 2 inactive | IMP-1 confirm inactive
CCOC(=O)NC(=O)/C(C#N)=C\Nc1sccc1C(=O)OC	VIM-2 inhibitor 7.7, TRPML3 agonist 18, zfTRPN1 agonist 22, IMP-1 inhibitor 9.1 | VIM-2 confirm inactive | TEM-1 inh 2 inactive | IMP-1 confirm inactive
CCc1cc(=O)oc2cc(C)c(CN3CCCCC3)c(O)c12	VIM-2 inhibitor 13, IMP-1 inhibitor 19 | VIM-2 confirm inactive | TEM-1 inh 2 inactive | IMP-1 confirm inactive
CN(Cc1ccc(Cl)cc1Cl)C(=O)CNC(=O)c1ccco1	none (no result: TRPML3 agonist, zfTRPN1 agonist)
CCOC(=O)CC1COCCN1C(=O)c1cc(COc2ccc(F)cc2Cl)on1 (stereo not drawn)	none (no result: TRPML3 agonist, zfTRPN1 agonist)

Bioassay records as filed in PubChem BioAssay.
